According to paper PMC4969713 (Journal of Alzheimer's Disease, 2016):
Like-named read-outs stand apart in the source and are kept apart here.

Experiments:
male BALB/c mice [1] = experiment: Elevated Plus-Maze; assay type: in vivo; conditions: IP, Buspirone 5 mg/kg; for locomotion (total number of arm visits): M1 5 or 20 mg/kg, M2 1 and 5 mg/kg; for anxiolytic effect (open/closed arm time and visits, defecations): M2 0.05, 0.5, 1.0, 5.0 mg/kg
Summary of the method: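 Elevated plus-maze in mice. Read-outs were open/closed arm time ratio, open/closed visit ratio, defecations and total visits. Each treated group was compared with the placebo group by Student t-test.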

male SHK mice = experiment: Apomorphine-induced disruption of pre-pulse inhibition; assay type: in vivo; conditions: IP; apomorphine 20 mg/kg; Haloperidol 1 mg/kg
Summary of the method: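 Male SHK mice received apomorphine as the pro-psychotic agent to disrupt pre-pulse inhibition. Groups: untreated control, apomorphine alone, haloperidol 1 mg/kg as positive control, and test compound at several doses. Groups were compared with the apomorphine-only group by Student test.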

BALB/c mice = experiment: Open Field test; assay type: in vivo; conditions: IP; Lorazepam 0.05 mg/kg, AVN-101 0.2 mg/kg
Summary of the method: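 Male BALB/c mice received lorazepam 30 min or test compound 5 min before testing; controls received saline, with at least 8 per group. Time in the central zone was recorded during a 10-min exploration. Comparison with the control group used ANOVA with Fisher LSD.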

male BALB/c mice [2] = experiment: Elevated Platform test; assay type: in vivo; conditions: IP; Lorazepam 0.05 mg/kg, AVN-101 0.2 mg/kg; initial 2 min
5-HT1A receptor = 5-HT1A receptor (Homo sapiens, UniProt P08908); conditions: Table 2; cited from earlier work
5-HT2C receptor [3] = target: T1, 5-HT2C receptor (Homo sapiens, UniProt P28335); conditions: Table 2; cited from earlier work
T1 sequence (P28335 33-458): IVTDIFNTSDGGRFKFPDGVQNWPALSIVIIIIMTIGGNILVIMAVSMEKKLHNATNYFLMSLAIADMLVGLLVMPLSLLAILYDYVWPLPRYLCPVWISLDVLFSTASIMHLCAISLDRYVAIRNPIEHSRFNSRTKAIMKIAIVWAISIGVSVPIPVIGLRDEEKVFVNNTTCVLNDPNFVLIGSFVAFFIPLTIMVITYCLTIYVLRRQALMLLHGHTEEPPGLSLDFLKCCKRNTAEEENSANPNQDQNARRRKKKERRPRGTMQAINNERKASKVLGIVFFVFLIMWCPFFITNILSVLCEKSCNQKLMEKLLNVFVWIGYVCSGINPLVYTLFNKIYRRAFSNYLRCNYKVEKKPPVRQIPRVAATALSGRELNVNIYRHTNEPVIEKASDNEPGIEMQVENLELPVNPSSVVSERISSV

5-HT7 receptor [4] = target: T2, 5-HT7 receptor (Homo sapiens, UniProt P34969); conditions: cited from earlier work
T2 sequence (P34969 whole entry): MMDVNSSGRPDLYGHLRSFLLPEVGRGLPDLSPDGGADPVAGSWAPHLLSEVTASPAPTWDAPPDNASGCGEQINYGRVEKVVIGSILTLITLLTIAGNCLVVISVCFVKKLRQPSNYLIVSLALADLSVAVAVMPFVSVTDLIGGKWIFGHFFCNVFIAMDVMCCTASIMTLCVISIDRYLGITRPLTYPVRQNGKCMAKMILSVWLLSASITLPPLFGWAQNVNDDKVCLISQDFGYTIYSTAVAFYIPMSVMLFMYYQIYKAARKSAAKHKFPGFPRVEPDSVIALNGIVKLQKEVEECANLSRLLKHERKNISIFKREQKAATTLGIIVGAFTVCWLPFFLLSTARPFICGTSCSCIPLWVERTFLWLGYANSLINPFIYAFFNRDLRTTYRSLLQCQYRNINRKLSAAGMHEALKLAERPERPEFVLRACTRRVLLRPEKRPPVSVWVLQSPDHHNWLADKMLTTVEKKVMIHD

5-HT1B receptor = conditions: Table 2; cited from earlier work
5-HT2A receptor [5] = target: T3, 5-HT2A receptor (Homo sapiens, UniProt P28223); conditions: Table 2; cited from earlier work
T3 sequence (P28223 whole entry): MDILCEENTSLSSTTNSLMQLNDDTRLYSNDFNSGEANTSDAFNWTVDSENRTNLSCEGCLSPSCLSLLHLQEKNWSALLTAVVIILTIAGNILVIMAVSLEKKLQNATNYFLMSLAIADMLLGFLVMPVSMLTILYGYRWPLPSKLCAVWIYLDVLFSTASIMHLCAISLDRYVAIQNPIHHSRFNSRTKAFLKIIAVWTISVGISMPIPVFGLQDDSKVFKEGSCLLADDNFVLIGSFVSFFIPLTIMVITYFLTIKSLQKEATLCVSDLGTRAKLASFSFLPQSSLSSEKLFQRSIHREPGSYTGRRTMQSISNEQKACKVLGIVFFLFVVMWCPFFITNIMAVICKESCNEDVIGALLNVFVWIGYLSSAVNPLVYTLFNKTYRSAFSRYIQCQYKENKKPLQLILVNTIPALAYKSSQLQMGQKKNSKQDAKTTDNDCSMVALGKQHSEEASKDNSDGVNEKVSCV

5-HT2B receptor = 5-HT2B receptor (Homo sapiens, UniProt P41595); conditions: Table 2; cited from earlier work
5-HT2B receptor, sequence (P41595 whole entry): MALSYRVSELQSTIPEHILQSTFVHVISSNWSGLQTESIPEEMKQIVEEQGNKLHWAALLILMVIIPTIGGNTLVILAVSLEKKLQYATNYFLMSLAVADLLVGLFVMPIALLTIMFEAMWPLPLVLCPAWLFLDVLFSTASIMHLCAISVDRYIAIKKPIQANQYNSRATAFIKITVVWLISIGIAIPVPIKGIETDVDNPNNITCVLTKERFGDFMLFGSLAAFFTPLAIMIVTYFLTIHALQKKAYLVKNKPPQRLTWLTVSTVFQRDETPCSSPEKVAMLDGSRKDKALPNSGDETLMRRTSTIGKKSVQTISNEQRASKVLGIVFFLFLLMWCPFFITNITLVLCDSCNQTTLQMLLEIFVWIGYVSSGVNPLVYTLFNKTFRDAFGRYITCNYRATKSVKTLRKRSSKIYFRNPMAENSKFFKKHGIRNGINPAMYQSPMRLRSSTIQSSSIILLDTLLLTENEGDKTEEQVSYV

5-HT6 receptor = 5-HT6 receptor (Homo sapiens, UniProt P50406); experiment: Radioligand binding competition, 5-HT6
5-HT6 receptor, sequence (P50406 whole entry): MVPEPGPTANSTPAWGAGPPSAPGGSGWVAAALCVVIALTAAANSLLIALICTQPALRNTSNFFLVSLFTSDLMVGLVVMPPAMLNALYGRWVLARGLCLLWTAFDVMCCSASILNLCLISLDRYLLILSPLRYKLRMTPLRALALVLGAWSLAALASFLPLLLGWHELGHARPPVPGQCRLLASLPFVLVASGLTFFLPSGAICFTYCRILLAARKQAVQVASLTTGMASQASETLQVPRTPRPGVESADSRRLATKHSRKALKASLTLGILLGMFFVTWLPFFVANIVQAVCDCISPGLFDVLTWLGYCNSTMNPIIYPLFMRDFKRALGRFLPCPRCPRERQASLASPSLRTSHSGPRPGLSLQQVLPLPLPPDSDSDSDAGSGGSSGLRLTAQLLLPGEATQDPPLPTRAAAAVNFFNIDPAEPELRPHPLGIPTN

5-HT2A receptor [6] = target: T3, 5-HT2A receptor; experiment: Radioligand binding competition, 5-HT2A
Adrenergic α1A = Adrenergic α1A (Homo sapiens, UniProt P35348); experiment: Radioligand competition, adrenergic α1A; assay type: binding
histamine H2 receptor = histamine H2 receptor (Homo sapiens, UniProt P25021); experiment: Radioligand binding competition, histamine H2
histamine H1 receptor = histamine H1 receptor (Homo sapiens, UniProt P35367); experiment: Radioligand binding competition, histamine H1
histamine H1 receptor, sequence (P35367 whole entry, species assumed): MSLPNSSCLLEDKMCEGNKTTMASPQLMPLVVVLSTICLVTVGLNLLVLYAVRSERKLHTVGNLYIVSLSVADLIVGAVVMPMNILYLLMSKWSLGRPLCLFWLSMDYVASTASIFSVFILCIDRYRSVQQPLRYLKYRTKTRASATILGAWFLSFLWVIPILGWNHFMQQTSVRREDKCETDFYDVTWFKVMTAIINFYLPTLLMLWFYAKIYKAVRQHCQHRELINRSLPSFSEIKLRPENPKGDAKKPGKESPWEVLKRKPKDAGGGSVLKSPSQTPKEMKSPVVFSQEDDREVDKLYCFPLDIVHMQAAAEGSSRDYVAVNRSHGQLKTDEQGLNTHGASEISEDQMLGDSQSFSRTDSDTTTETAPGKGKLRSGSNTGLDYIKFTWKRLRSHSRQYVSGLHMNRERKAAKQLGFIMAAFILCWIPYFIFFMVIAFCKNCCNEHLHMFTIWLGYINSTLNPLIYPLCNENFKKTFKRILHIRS

5-HT2C receptor [7] = target: T1, 5-HT2C receptor; experiment: Radioligand binding competition, 5-HT2C
5-HT7 receptor [8] = target: T2, 5-HT7 receptor; experiment: Radioligand binding competition, 5-HT7
hERG potassium channel = hERG potassium channel (Homo sapiens, UniProt Q12809); experiment: hERG single cell patch clamp in HEK cells; conditions: potassium currents, patch clamp
hERG potassium channel, sequence (Q12809 whole entry): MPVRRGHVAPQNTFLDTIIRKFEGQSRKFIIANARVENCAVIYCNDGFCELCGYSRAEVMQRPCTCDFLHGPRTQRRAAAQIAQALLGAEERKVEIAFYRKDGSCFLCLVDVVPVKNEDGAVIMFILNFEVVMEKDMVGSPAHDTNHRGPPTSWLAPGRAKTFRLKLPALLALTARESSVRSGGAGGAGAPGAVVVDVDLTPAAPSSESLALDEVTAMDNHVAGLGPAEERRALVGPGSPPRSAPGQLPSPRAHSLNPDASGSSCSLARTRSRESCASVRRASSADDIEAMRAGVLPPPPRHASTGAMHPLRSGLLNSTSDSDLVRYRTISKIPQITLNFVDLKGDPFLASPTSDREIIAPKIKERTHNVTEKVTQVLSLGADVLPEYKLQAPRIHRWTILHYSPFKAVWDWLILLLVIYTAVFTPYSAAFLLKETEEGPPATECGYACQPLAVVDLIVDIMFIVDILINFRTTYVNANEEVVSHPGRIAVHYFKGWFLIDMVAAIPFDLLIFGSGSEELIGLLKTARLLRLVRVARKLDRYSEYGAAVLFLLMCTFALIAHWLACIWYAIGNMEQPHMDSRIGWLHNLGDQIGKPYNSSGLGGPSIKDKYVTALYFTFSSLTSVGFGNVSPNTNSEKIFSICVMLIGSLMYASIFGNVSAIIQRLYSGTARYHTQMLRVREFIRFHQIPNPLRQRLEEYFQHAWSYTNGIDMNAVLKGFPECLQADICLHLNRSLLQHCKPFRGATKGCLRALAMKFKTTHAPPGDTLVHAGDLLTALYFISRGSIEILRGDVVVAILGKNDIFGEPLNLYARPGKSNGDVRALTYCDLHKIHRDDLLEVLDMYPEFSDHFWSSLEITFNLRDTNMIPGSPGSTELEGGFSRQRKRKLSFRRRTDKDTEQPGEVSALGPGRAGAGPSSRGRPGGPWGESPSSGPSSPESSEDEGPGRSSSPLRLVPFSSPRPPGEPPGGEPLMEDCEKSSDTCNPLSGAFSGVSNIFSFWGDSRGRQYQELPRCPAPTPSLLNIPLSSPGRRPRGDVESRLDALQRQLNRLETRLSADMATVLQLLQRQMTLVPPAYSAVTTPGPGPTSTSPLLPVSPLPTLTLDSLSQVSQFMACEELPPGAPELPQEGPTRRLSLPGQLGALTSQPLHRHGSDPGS

Pharmacokinetics in dogs = assay type: in vivo, dogs (Beagle); conditions: for AUC0 - >∞ / Cmax / T1/2 / Tmax: label = substance analyzed
5-HT4 receptor = 5-HT4 receptor (Homo sapiens, UniProt Q13639); experiment: Target panel binding, 5-HT4
5-HT4 receptor, sequence (Q13639 whole entry): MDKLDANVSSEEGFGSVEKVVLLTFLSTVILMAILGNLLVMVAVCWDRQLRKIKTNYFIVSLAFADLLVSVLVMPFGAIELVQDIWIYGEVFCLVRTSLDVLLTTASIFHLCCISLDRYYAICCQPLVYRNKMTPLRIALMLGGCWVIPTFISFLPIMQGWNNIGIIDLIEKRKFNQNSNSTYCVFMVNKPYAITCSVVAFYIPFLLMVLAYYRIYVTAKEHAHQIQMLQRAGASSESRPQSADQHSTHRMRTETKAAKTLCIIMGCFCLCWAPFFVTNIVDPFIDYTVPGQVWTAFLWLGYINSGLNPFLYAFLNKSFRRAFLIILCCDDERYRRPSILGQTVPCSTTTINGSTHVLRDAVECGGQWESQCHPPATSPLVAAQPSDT

5-HT3 receptor = 5-HT3 receptor (Homo sapiens, UniProt P46098); experiment: Target panel binding, 5-HT3
5-HT3 receptor, sequence (P46098 24-478): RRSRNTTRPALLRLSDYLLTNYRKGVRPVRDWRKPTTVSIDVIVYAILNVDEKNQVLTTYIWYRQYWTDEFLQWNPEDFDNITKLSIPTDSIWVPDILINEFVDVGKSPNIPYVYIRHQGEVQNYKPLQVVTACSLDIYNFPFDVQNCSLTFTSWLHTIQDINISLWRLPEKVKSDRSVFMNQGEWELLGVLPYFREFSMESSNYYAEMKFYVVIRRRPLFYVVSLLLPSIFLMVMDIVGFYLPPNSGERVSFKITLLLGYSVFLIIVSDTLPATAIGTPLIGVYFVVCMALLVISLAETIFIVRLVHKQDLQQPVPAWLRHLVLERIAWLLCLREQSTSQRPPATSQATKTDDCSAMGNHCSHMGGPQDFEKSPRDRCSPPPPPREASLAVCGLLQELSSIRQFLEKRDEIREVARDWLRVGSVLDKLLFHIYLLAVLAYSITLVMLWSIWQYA

Adrenergic α2A = Adrenergic α2A (Homo sapiens, UniProt P08913); experiment: Radioligand competition, adrenergic α2A; assay type: binding
Adrenergic α2A, sequence (P08913 whole entry): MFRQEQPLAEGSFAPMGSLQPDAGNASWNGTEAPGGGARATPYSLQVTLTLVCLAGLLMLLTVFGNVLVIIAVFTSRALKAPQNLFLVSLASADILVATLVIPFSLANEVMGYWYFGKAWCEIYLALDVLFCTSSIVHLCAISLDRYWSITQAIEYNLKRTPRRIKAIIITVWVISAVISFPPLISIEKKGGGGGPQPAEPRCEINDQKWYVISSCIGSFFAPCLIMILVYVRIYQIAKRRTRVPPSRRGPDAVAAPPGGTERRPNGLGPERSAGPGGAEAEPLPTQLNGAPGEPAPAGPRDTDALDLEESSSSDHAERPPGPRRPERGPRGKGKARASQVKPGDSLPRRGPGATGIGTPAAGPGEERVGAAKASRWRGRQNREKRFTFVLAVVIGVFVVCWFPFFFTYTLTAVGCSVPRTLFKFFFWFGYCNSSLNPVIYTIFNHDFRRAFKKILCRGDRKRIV

[9] = Phase I pharmacokinetics, single PO dose; assay type: in vivo, human; conditions: for AUC0 - >∞ / Cmax / T1/2: label = substance analyzed, Means ± SD
Caco-2 permeability = conditions: human

For `O=C1CC2(CCCC2)CC(=O)N1CCCCN1CCN(c2ncccn2)CC1` [Buspirone, reference compound], the “locomotion (total number of arm visits)” value (male BALB/c mice [1]) was “had no effect on total number of arm visits” and the “anxiolytic effect (open/closed arm time and visits, defecations)” value (male BALB/c mice [1]) was “clear anxiolytic effects”.

For `O=C(CCCN1CCC(O)(c2ccc(Cl)cc2)CC1)c1ccc(F)cc1` [Haloperidol, reference compound], the “effect on apomorphine-induced disruption of PPI” value (male SHK mice) was “able to prevent”.

In the case of `O=C1Nc2ccc(Cl)cc2C(c2ccccc2Cl)=NC1O` (stereo not shown) [Lorazepam, reference compound], the “time spent in the central area” value (BALB/c mice) is reported as “significant anxiolytic effect” and the “duration of freezing behavior” value (male BALB/c mice [2]) is reported as “significantly reduced duration of the freezing behavior”.

For `Fc1ccc2c(CCNCc3cccc(OCC(F)(F)C(F)F)c3)c[nH]c2c1` [Lu AE58054], the Ki (5-HT1A receptor) is given as 2300 nM, the Ki (5-HT2C receptor [3]) is given as 250 nM and the Ki (5-HT7 receptor [4]; Table 2) is given as over 10000 nM. The binding affinity (5-HT7 receptor [4]) was “very low, if any”, the Ki (5-HT1B receptor) was over 10000 nM and the Ki (5-HT2A receptor [5]) was 83 nM. For the same compound, the Ki (5-HT2B receptor) was over 4100 nM.

For `Cc1ccc2c(c1)c1c(n2CC(O)c2ccccc2)CCN(C)C1` (stereo not shown) [M1, 2-(2,8-dimethyl-1,2,3,4-tetrahydro-pyrido[[4,3-b]]indol-5-yl)-1-phenyl-ethan-ol], the “lower affinity compared to AVN-101” value (5-HT6 receptor) was 4 fold, the “lower affinity compared to AVN-101” value (5-HT2A receptor [6]) was 2 fold and the “affinity compared to AVN-101” value (Adrenergic α1A) was “practically same affinity”. The “lower affinity compared to AVN-101” value (histamine H2 receptor) was 9 fold, the Ki (histamine H1 receptor) was about 48 nM and the “lower affinity compared to AVN-101” value (histamine H1 receptor) was 83 fold. The “lower affinity compared to AVN-101” value (5-HT2C receptor [7]) was 7 fold, the Ki (5-HT7 receptor [8]) was 7.72 nM and the IC50 (hERG potassium channel) was 1630 nM. For the same compound, the Fabs (Pharmacokinetics in dogs; M1 PO 5 mg/kg vs IV 1 mg/kg) was 8.4%, the “AUC0 - >∞” value (Pharmacokinetics in dogs; after AVN-101 IV 2 mg/kg) was 264.6 ng·min/mL and the Cmax (Pharmacokinetics in dogs; after AVN-101 IV 2 mg/kg) was 5.7 ng/mL. For the same compound, the T1/2 (Pharmacokinetics in dogs; after AVN-101 IV 2 mg/kg) was 0.857 h, the Tmax (Pharmacokinetics in dogs; after AVN-101 IV 2 mg/kg) was 0.083 h and the “AUC0 - >∞” value (Pharmacokinetics in dogs; after AVN-101 PO 10 mg/kg) was 8,995 min×ng/mL. The Cmax (Pharmacokinetics in dogs; after AVN-101 PO 10 mg/kg) was 30.1 ng/mL, the T1/2 (Pharmacokinetics in dogs; after AVN-101 PO 10 mg/kg) was 2.582 h and the Tmax (Pharmacokinetics in dogs; after AVN-101 PO 10 mg/kg) was 1 h. The “AUC0 - >∞” value (Pharmacokinetics in dogs; after M1 IV 1 mg/kg) was 25,894 min×ng/mL, the Cmax (Pharmacokinetics in dogs; after M1 IV 1 mg/kg) was 4,550 ng/mL and the T1/2 (Pharmacokinetics in dogs; after M1 IV 1 mg/kg) was 0.958 h. For the same compound, the Tmax (Pharmacokinetics in dogs; after M1 IV 1 mg/kg) was 0.017 h, the “AUC0 - >∞” value (Pharmacokinetics in dogs; after M1 PO 5 mg/kg) was 10,828 min×ng/mL and the Cmax (Pharmacokinetics in dogs; after M1 PO 5 mg/kg) was 43 ng/mL. For the same compound, the T1/2 (Pharmacokinetics in dogs; after M1 PO 5 mg/kg) was 2.308 h, the Tmax (Pharmacokinetics in dogs; after M1 PO 5 mg/kg) was 2 h and the interaction (5-HT4 receptor) was “Neither AVN-101 nor its metabolites, M1 and M2, seem to interact”. The “locomotion (total number of arm visits)” value (male BALB/c mice [1]) was “some reduction in mice locomotor activity”, the “anxiolytic effect (open/closed arm time and visits, defecations)” value (male BALB/c mice [1]) was “clear anxiolytic effects” and the interaction (5-HT3 receptor) was “Neither AVN-101 nor its metabolites, M1 and M2, seem to interact”. For the same compound, the “lower affinity compared to AVN-101” value (Adrenergic α2A) was 3 fold, the “AUC0 - >∞” value ([9]; AVN-101 PO 2 mg) was 0.22 ± 0.116 ng·h/mL and the Cmax ([9]; AVN-101 PO 2 mg) was 0.0561 ± 0.0182 ng/mL. The T1/2 ([9]; AVN-101 PO 2 mg) was 2.49 ± 1.2 h, the “AUC0 - >∞” value ([9]; AVN-101 PO 4 mg) was 0.555 ± 0.297 ng·h/mL and the Cmax ([9]; AVN-101 PO 4 mg) was 0.112 ± 0.0381 ng/mL. The T1/2 ([9]; AVN-101 PO 4 mg) was 2.48 ± 1.27 h, the “AUC0 - >∞” value ([9]; AVN-101 PO 10 mg) was 1.41 ± 0.688 ng·h/mL and the Cmax ([9]; AVN-101 PO 10 mg) was 0.292 ± 0.176 ng/mL. For the same compound, the T1/2 ([9]; AVN-101 PO 10 mg) was 2.8 ± 1.71 h, the “AUC0 - >∞” value ([9]; AVN-101 PO 20 mg) was 3.1 ± 0.87 ng·h/mL and the Cmax ([9]; AVN-101 PO 20 mg) was 0.635 ± 0.311 ng/mL. For the same compound, the T1/2 ([9]; AVN-101 PO 20 mg) was 3.85 ± 0.56 h and the Tmax ([9]; after PO AVN-101) was “around 1 h”.

`COC(=O)c1ccccc1-c1c2ccc(=N)cc-2oc2cc(N)ccc12` [Rhodamine123, reference compound] gave a Papp (Caco-2 permeability) of 0.6 ± 0.2 ×10⁻⁶ cm/s and a Papp B→A (Caco-2 permeability) of 6.8 ± 0.4 ×10⁻⁶ cm/s.
